Calls of active or inactive are those of the source. No cut-off for these calls is given here.
How the values were obtained:
[1] = system: HeLa; assay: Cell cycle arrest in human HeLa cells assessed as time delay in progression through mitosis at 2 uM treated 2 hr post double thymidine-synchrony release using propidium iodide staining by FACS analysis; format: functional
Method in brief: (§1)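 Cells harvested at set times post-release, fixed in 70% ethanol, stained with 5 μg/ml propidium iodide plus 0.5 mg/ml RNase A, and analysed by flow cytometry. Cell-cycle phase fractions calculated by ModFit.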

[2] = system: HeLa; assay: Cell cycle arrest in synchronized human HeLa cells assessed as time required to reach anaphase/telophase at 2 uM by time-lapse microscopy (reference value: 78+/-51 mins); format: functional
[3] = system: HCT-116; assay: Cell cycle arrest in Rb-competent human HCT116 cells assessed as […] at IC90 after 24 hrs using BrdUrd staining by FACS analysis (Rvb =38 %); format: functional
[4] = system: MDA-MB-435; assay: Antiproliferative activity against human MDA-MB-435 cells assessed as inhibition of S phase after 48 hrs by MTT assay; format: functional, cell-based; conditions: MDA-MB-435, 48 h
Method in brief: (§2)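 Cells grown in DMEM with 3 mM HEPES and 10% Serum Supreme at 37 °C, 5% CO2. Proliferation read by MTT assay 48 h after drug addition; IC50 given as mean of two separate determinations, each in duplicate.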

[5] = system: A2058; assay: Cell cycle arrest in human A2058 cells assessed as accumulation at G1 phase at 2 uM treated 1 hr and measured 12 hr post double hydroxyurea-synchrony release using propidium iodide staining by FACS analysis (reference value: 14 %); format: functional
[6] = system: HeLa; assay: Cell cycle arrest in human HeLa cells assessed as accumulation at G1 phase at 2 uM treated 4 hr and measured 8 hr post double thymidine-synchrony release using propidium iodide staining by FACS analysis (reference value: 6 %); format: functional
[7] = system: A2058; assay: Cell cycle arrest in human A2058 cells assessed as accumulation at S phase at 2 uM treated 1 hr and measured 8 hr post double hydroxyurea-synchrony release using propidium iodide staining by FACS analysis (reference value: 52 %); format: functional
[8] = molecular target: Cyclin-dependent kinase 4 (Homo sapiens) (UniProt P11802); assay: Inhibition of CDK4-mediated Rb phosphorylation at ser 795 in human HCT116 cells at 3 times IC90 after 24 hrs by immunoblot analysis; format: cell-based; conditions: HCT-116
Method in brief: (§3)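 Asynchronous HCT-116 cells (DMEM, 3 mM HEPES, 10% serum, 37 °C, 5% CO₂) were given increasing inhibitor doses for 4 or 24 h. Lysis in NETN with phosphatase and protease inhibitors, then SDS-PAGE, nitrocellulose transfer and immunoblot for phospho-Rb (Ser-795) with HRP secondary and chemiluminescence.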

[9] = system: A2058; assay: Cell cycle arrest in human A2058 cells assessed as effect on G2/M phase progression at 2 uM treated 6 hr post double hydroxyurea-synchrony release using propidium iodide staining by FACS analysis; format: functional, cell-based
[10] = molecular target: Proto-oncogene tyrosine-protein kinase Src (Homo sapiens, UniProt P12931); assay: Inhibition of Src using fluorescent substrate by IMAP assay
Method in brief: (§4)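 Run in-house using IMAP: phosphorylated fluorescent peptide substrate binds preferentially to immobilized metal beads, which quantifies kinase activity. ATP at 3× the Km of each enzyme.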

[11] = molecular target: Tyrosine-protein kinase Lck (Homo sapiens, UniProt P06239); assay: Inhibition of Lck using fluorescent substrate by IMAP assay; method in brief: as §4
[12] = system: HeLa; assay: Cell cycle arrest in human HeLa cells assessed as accumulation at G2/M phase at 2 uM treated 4 hr and measured 8 hr post double thymidine-synchrony release using propidium iodide staining by FACS analysis (reference value: 86 %); format: functional; method in brief: as §1
[13] = molecular target: Cyclin-dependent kinase 4 (Homo sapiens) (UniProt P11802); assay: Inhibition of CDK4-mediated Rb phosphorylation at ser 795 in human HCT116 cells at IC90 after 4 hrs by immunoblot analysis; format: cell-based; conditions: HCT-116; method in brief: as §3
[14] = system: HeLa; assay: Cell cycle arrest in human HeLa cells assessed as accumulation at S phase at 2 uM treated 2 hr and measured 8 hr post double thymidine-synchrony release using propidium iodide staining by FACS analysis (reference value: 8 %); format: functional; method in brief: as §1
[15] = system: MDA-MB-453; assay: Antiproliferative activity against human MDA-MB-453 assessed as inhibition of S phase cells after 48 hrs by MTT assay; format: functional, cell-based; conditions: MDA-MB-453, 48 h; method in brief: as §2
[16] = system: A2058; assay: Cell cycle arrest in human A2058 cells assessed as accumulation at G2/M phase at 2 uM treated 1 hr and measured 12 hr post double hydroxyurea-synchrony release using propidium iodide staining by FACS analysis (reference value: 39 %); format: functional
[17] = system: HeLa; assay: Induction of abberent mitosis in human HeLa cells expressing GFP-H2B assessed as lagging chromosomes at astral side of spindle microtubules at 2 uM treated 1 hr and measured 12 hr post-thymidine release by time-lapse microscopy; format: functional, cell-based
[18] = Cell cycle arrest in human SK-MEL-13 cells assessed as accumulation at G1 phase at 2 uM treated 1 hr and measured 10 hr post double hydroxyurea-synchrony release using propidium iodide staining by FACS analysis (reference value: 14 %); format: functional, cell-based
Method in brief: (§5)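 SK-Mel-13 cells synchronized with 2 mM hydroxyurea, then treated with 2 μM CDK4 inhibitor or left untreated 1 h after release. Harvested at indicated times post-release, ethanol-fixed, propidium iodide/RNase stained, and DNA content read by FACS. Proportions of G1, S and G2/M cells derived with ModFit.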

[19] = system: HeLa; assay: Cell cycle arrest in synchronized human HeLa cells assessed as large multinuclear cell formation at 2 uM by time-lapse microscopy; format: functional, cell-based
[20] = system: HeLa; assay: Cell cycle arrest in human HeLa cells assessed as accumulation at G1 phase at 2 uM treated 6 hr and measured 12 hr post double thymidine-synchrony release using propidium iodide staining by FACS analysis (reference value: 81 %); format: functional
[21] = system: HeLa; assay: Cell cycle arrest at G2 phase in human HeLa cells assessed as time taken to reach peak mitosis at 2 uM treated at early S phase post thymidine-synchrony release by immunoblot method (reference value: 9-10 hrs); format: functional
[22] = system: HeLa; assay: Induction of abberent mitosis in human HeLa cells assessed as lagging chromosomes at 2 uM treated 1 hr and measured 12 hr post thymidine-synchrony release by fluorescence microscopy
[23] = system: HeLa; assay: Cell cycle arrest in Rb-deficient human HeLa cells assessed as accumulation at S phase at 2 uM after 24 hrs by FACS analysis; format: functional
Method in brief: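 Ethanol-fixed cells stained with propidium iodide/RNase A, DNA content read by FACS, phase and sub-diploid fractions calculated with ModFit.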

[24] = Cell cycle arrest in human SK-MEL-13 cells assessed as accumulation at G2/M phase at 2 uM treated 1 hr and measured 10 hr post double hydroxyurea-synchrony release using propidium iodide staining by FACS analysis (reference value: 70 %); format: functional, cell-based; method in brief: as §5
[25] = system: HeLa; assay: Cell cycle arrest in human HeLa cells transfected with cyclin D3 siRNA at 2 uM measured after 8 to 20 hr post hydroxyurea-synchrony release by time-lapse microscopy; format: functional, cell-based
Method in brief: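 HeLa cells transfected with 20 nM cyclin D3 siRNA number 1 or scrambled siRNA, then synchronized by overnight 2 mM hydroxyurea block and released. Treated with CDK4 inhibitor, siRNA, or both; entry into mitosis followed by time-lapse microscopy.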

[26] = system: HeLa; assay: Cell cycle arrest in human HeLa cells assessed as accumulation at G2/M phase at 2 uM treated 6 hr and measured 12 hr post double thymidine-synchrony release using propidium iodide staining by FACS analysis (reference value: 17 %); format: functional; method in brief: as §1

Chain of Cyclin-dependent kinase 4 (Homo sapiens) (P11802 whole entry): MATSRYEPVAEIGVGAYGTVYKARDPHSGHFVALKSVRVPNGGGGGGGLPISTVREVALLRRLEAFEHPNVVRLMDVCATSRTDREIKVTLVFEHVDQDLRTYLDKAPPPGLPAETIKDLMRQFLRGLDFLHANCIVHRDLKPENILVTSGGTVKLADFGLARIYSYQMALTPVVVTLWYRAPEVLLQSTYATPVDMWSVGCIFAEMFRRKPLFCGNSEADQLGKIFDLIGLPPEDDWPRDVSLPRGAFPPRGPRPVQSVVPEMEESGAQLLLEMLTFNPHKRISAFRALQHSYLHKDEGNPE
Chain of Proto-oncogene tyrosine-protein kinase Src (P12931 2-536 limits assumed): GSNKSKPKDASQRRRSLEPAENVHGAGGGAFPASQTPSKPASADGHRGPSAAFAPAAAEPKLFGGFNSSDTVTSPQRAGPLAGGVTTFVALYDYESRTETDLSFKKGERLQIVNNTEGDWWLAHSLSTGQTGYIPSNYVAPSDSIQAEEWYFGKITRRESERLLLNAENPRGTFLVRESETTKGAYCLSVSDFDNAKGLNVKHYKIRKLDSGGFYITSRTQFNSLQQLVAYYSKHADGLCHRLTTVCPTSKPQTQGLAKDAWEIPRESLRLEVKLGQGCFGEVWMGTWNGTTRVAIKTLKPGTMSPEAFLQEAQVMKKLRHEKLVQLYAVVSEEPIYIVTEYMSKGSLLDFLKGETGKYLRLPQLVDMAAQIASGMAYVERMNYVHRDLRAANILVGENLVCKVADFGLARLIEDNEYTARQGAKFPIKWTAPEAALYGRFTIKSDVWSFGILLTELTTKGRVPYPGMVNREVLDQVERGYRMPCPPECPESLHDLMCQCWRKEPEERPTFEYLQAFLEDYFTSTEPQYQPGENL
Chain of Tyrosine-protein kinase Lck (P06239 whole entry): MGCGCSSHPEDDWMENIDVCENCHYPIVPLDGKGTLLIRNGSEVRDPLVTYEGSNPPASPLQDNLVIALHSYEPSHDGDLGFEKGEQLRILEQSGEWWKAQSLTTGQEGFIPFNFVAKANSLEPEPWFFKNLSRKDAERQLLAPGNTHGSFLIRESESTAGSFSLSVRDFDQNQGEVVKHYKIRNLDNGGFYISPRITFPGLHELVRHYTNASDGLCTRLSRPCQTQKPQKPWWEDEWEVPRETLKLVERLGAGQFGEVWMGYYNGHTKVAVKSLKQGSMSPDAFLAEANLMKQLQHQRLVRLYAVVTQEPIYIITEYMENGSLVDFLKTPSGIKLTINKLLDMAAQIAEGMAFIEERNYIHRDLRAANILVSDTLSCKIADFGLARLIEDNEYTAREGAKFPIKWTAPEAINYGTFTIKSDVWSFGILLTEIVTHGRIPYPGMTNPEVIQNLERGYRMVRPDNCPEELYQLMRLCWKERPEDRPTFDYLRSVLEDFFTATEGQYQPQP

COc1cccc(C(=O)c2sc(Nc3ccc(N4CCN(C(C)C)CC4)cc3)nc2N)c1
Time [1]: 4 h | Time [2]: 152 min | Activity [3]: 11% | IC50 [4]: 1.2 µM | Activity [5]: 0% | Activity [6]: 5% | Activity [7]: 23% | inhibition [8]: Active | Activity [9]: inactive | IC50 [10]: 3.48 µM | IC50 [11]: > 100 µM | Activity [12]: 91% | inhibition [13]: Active | Activity [14]: 9% | IC50 [15]: 0.71 µM | Activity [16]: 60% | Activity [17]: Active | Activity [18]: 11% | Activity [19]: Active | Activity [20]: 73% | Time [21]: 12 h | Activity [22]: 40% | Activity [23]: 27% | Activity [24]: 75% | Activity [25]: Active | Activity [26]: 25%

CN1CCN(c2ccc(Nc3nc(N)c(C(=O)c4ccc5c(c4)OCCO5)s3)cc2)CC1
Time [1]: 4 h | Time [2]: 152 min | Activity [3]: 11% | IC50 [4]: 3.06 µM | Activity [5]: 0% | Activity [6]: 5% | Activity [7]: 23% | inhibition [8]: Active | Activity [9]: inactive | IC50 [10]: 3.21 µM | IC50 [11]: > 100 µM | Activity [12]: 91% | inhibition [13]: Active | Activity [14]: 9% | IC50 [15]: 1.45 µM | Activity [16]: 60% | Activity [17]: Active | Activity [18]: 11% | Activity [19]: Active | Activity [20]: 73% | Time [21]: 12 h | Activity [22]: 40% | Activity [23]: 27% | Activity [24]: 75% | Activity [25]: Active | Activity [26]: 25%

— ChEMBL document CHEMBL1955770, “Inhibition of S/G2 phase CDK4 reduces mitotic fidelity” (J Biol Chem, 2006)
